Experimental data from article PMC10753860 (European journal of medicinal chemistry, 2023).

Assays:
[1] = tested on: HBV replication in AML12HBV10 cells; assay: Antiviral dot blot hybridization assay of HBV DNA in AML12HBV10 cells; type: cell-based, hepatitis B virus (mouse hepatocyte-derived cell line)
[2] = tested on: HBV capsid assembly and pgRNA encapsidation in AML12HBV10 cells; assay: Mode of action study in AML12HBV10 cells; type: cell-based, hepatitis B virus (mouse hepatocyte-derived cell line); settings: 2 days, ETV 1 μM; for amount of total viral RNA / amount of core protein / amount of encapsidated pgRNA / viral DNA replication intermediates: 17 or 18 1 or 5 μM; for amount of total viral RNA / amount of encapsidated pgRNA: Northern blot; for amount of core protein: Western blot; for amount of encapsidated pgRNA / viral DNA replication intermediates: Bay 41-4109 2 μM, DVR-23 5 μM; for viral DNA replication intermediates: Southern blot
In short: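 Mouse hepatocyte-derived AML12HBV10 cells carry a tetracycline-inducible, envelope-deficient HBV genome. They were seeded in 24-well plates, kept with tet (negative control) or without it for 24 h, then DMSO- or compound-treated for 48 h. Read-outs: total RNA and encapsidated pgRNA by Northern blot (rRNA loading); Cp by Western blot with antibody to its C-terminal 14 residues (β-actin loading); capsids and core DNA by native agarose particle gel.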

[3] = tested on: HBV replication in AML12HBV10 cells; settings: HBV AML12HBV10 cell line; cited from earlier work

Structure (SMILES): O=C(Nc1ccc(F)c(Cl)c1)N1CCc2ccccc21 [Compound 30, N-(3-chloro-4-fluorophenyl)indoline-1-carboxamide]
- anti-HBV activity (in words) ([1]; AML12HBV10 cells): maintained activity

Structure (SMILES): O=C(Nc1ccc(F)c(Cl)c1)N1CCCCc2ccccc21 [Compound 32, N-(3-chloro-4-fluorophenyl)-2,3,4,5-tetrahydro-1H-benzo[b]azepine-1-carboxamide]
- anti-HBV activity (in words) ([1]; AML12HBV10 cells): diminished the activity

Structure (SMILES): O=C(Nc1ccc(F)c(C(F)F)c1)N1CCNc2ccccc21 [Compound 35, N-(3-(difluoromethyl)-4-fluorophenyl)-3,4-dihydroquinoxaline-1(2H)-carboxamide]
- anti-HBV activity (in words) ([1]; AML12HBV10 cells): improved the potencies

Structure (SMILES): NC1CCN(C(=O)Nc2ccc(F)c(Cl)c2)c2ccccc21 (stereo not drawn) [Compound 28, 4-Amino-N-(3-chloro-4-fluorophenyl)-3,4-dihydroquinoline-1(2H)-carboxamide]
- anti-HBV activity (in words) ([1]; AML12HBV10 cells): no activity was observed

Structure (SMILES): O=C(NCc1cccc(Cl)c1)N1CCNc2ccccc21 [Compound 44, N-(3-chlorobenzyl)-3,4-dihydroquinoxaline-1(2H)-carboxamide]
- anti-HBV activity (in words) ([1]; AML12HBV10 cells): reduced the activity

Structure (SMILES): O=C(Nc1ccc(F)c(Cl)c1)N1CCNc2ccccc21 [Compound 17, N-(3-chloro-4-fluorophenyl)-3,4-dihydroquinoxaline-1(2H)-carboxamide]
- amount of total viral RNA [2]: did not alter
- amount of core protein [2]: did not alter
- amount of encapsidated pgRNA [2]: drastically reduced
- viral DNA replication intermediates [2]: drastically reduced

Structure (SMILES): C=C1[C@H](CO)[C@@H](O)C[C@@H]1n1cnc2c(=O)[nH]c(N)nc21 [ETV, Entecavir]
- amount of total viral RNA [2]: did not alter
- amount of core protein [2]: did not alter
- amount of encapsidated pgRNA [2]: did not alter
- viral DNA replication intermediates [2]: drastically reduced
- amount of capsid-associated viral DNA ([2]; particle gel assay): drastically reduced

Structure (SMILES): O=C(Nc1ccc(F)c(Cl)c1)N1c2ccccc2NCC1c1ccccc1 (stereo not drawn) [Compound 74, N-(3-chloro-4-fluorophenyl)-2-phenyl-3,4-dihydroquinoxaline-1(2H)-carboxamide]
- anti-HBV activity (in words) ([1]; AML12HBV10 cells): sub-micromolar activity

Structure (SMILES): O=C(Nc1ccc(F)c(Cl)c1)N1CCN(C(=O)Nc2cc(Cl)c(F)cc2F)c2ccccc21 [Compound 96, N^1-(5-chloro-2,4-difluorophenyl)-N^4-(3-chloro-4-fluorophenyl)-2,3-dihydroquinoxaline-1,4-dicarboxamide]
- anti-HBV activity (in words) ([1]; AML12HBV10 cells): sub-micromolar activities

Structure (SMILES): O=C1CN(C(=O)Nc2ccc(F)c(Cl)c2)c2ccccc2N1 [Compound 29, N-(3-chloro-4-fluorophenyl)-3-oxo-3,4-dihydroquinoxaline-1(2H)-carboxamide]
- anti-HBV activity (in words) ([1]; AML12HBV10 cells): inactive

Structure (SMILES): O=C(Nc1ccc(F)c(Cl)c1)N1c2ccccc2NCC1CN1CCOCC1 (stereo not drawn) [Compound 71, N-(3-chloro-4-fluorophenyl)-2-(morpholinomethyl)-3,4-dihydroquinoxaline-1(2H)-carboxamide]
- anti-HBV activity (in words) ([1]; AML12HBV10 cells): reduced the activity significantly

Structure (SMILES): CCC(C)NS(=O)(=O)c1ccc(F)c(C(=O)Nc2ccc(F)c(F)c2)c1 (stereo not drawn) [DVR-23]
- amount of encapsidated pgRNA [2]: significantly reduced
- viral DNA replication intermediates [2]: viral DNA replication was inhibited

Structure (SMILES): O=S(=O)(Nc1ccc(F)c(Cl)c1)N1CCNc2ccccc21 [Compound 26, N-(3-chloro-4-fluorophenyl)-3,4-dihydroquinoxaline-1(2H)-sulfonamide]
- anti-HBV activity (in words) ([1]; AML12HBV10 cells): loss of activity

Structure (SMILES): O=C(Nc1cc(F)c(F)c(F)c1)N1CCN(C(=O)Nc2ccc(F)c(Cl)c2)c2ccccc21 [Compound 95, N^1-(3-chloro-4-fluorophenyl)-N^4-(3,4,5-trifluorophenyl)-2,3-dihydroquinoxaline-1,4-dicarboxamide]
- anti-HBV activity (in words) ([1]; AML12HBV10 cells): sub-micromolar activities

Structure (SMILES): O=C(Nc1ccc(F)c(Cl)c1)N1CCCc2ccccc21 [Compound 27, N-(3-chloro-4-fluorophenyl)-3,4-dihydroquinoline-1(2H)-carboxamide]
- reduction of activity relative to 17 ([1]; AML12HBV10 cells, replacement of 4-N with CH2): 3 fold

Structure (SMILES): O=C(Nc1cccc(Cl)c1)N1c2ccccc2NCC1CN1CCC(F)(F)CC1 (stereo not drawn) [Compound 89, N-(3-chlorophenyl)-2-((4,4-difluoropiperidin-1-yl)methyl)-3,4-dihydroquinoxaline-1(2H)-carboxamide]
- anti-HBV activity (in words) ([1]; AML12HBV10 cells): moderate sub-micromolar

Structure (SMILES): N#Cc1cc(NC(=O)N2c3ccccc3NCC2CN2CCC(F)(F)CC2)ccc1F (stereo not drawn) [Compound 86, N-(3-cyano-4-fluorophenyl)-2-((4,4-difluoropiperidin-1-yl)methyl)-3,4-dihydroquinoxaline-1(2H)-carboxamide]
- EC50 ([1]; Hepatitis B virus, AML12HBV10, in Mus musculus): ~100 nM

Structure (SMILES): O=C(Nc1ccc(F)c(C(F)(F)F)c1)N1c2ccccc2NCC1CN1CCC(F)(F)CC1 (stereo not drawn) [Compound 87, 2-((4,4-difluoropiperidin-1-yl)methyl)-N-(4-fluoro-3-(trifluoromethyl)phenyl)-3,4-dihydroquinoxaline-1(2H)-carboxamide]
- anti-HBV activity (in words) ([1]; AML12HBV10 cells): moderate sub-micromolar

Structure (SMILES): O=C(Nc1ccc(F)c(Cl)c1)c1cccc2c1OCCO2 [38017 (8)]
- EC50 (in words) [3]: sub-micromolar

Structure (SMILES): O=C(Nc1ccc(F)c(Cl)c1)N1CC(CN2CCC(F)(F)CC2)N(C(=O)Nc2ccc(F)c(Cl)c2)c2ccccc21 (stereo not drawn) [Compound 98, N^1,N^4-bis(3-chloro-4-fluorophenyl)-2-((4,4-difluoropiperidin-1-yl)methyl)-2,3-dihydroquinoxaline-1,4-dicarboxamide]
- anti-HBV activity (in words) ([1]; AML12HBV10 cells): did not help to improve the activity significantly

Structure (SMILES): O=C(Nc1ccc(F)c(Cl)c1)C1CCNc2ccccc21 (stereo not drawn) [Compound 23, N-(3-chloro-4-fluorophenyl)-1,2,3,4-tetrahydroquinoline-4-carboxamide]
- anti-HBV activity (in words) ([1]; AML12HBV10 cells): loss of activity

Structure (SMILES): O=C(Nc1ccc(F)c(Cl)c1)N1CCN(C(=O)Nc2ccc(F)c(Cl)c2)c2ccccc21 [Compound 18, N^1,N^4-bis(3-chloro-4-fluorophenyl)-2,3-dihydroquinoxaline-1,4-dicarboxamide]
- amount of total viral RNA [2]: did not alter
- amount of core protein [2]: did not alter
- amount of encapsidated pgRNA [2]: drastically reduced
- viral DNA replication intermediates [2]: drastically reduced

Structure (SMILES): O=C(Cc1ccc(F)c(Cl)c1)N1CCNc2ccccc21 [Compound 45, 2-(3-chloro-4-fluorophenyl)-1-(3,4-dihydroquinoxalin-1(2H)-yl)ethanone]
- anti-HBV activity (in words) ([1]; AML12HBV10 cells): loss of activity

Structure (SMILES): CC1(C)CCN(CC2CNc3ccccc3N2C(=O)Nc2ccc(F)c(Cl)c2)CC1 (stereo not drawn) [Compound 76, N-(3-chloro-4-fluorophenyl)-2-((4,4-dimethylpiperidin-1-yl)methyl)-3,4-dihydroquinoxaline-1(2H)-carboxamide]
- anti-HBV activity (in words) ([1]; AML12HBV10 cells): loss of activity

Structure (SMILES): COC(=O)C1=C(C)NC(c2ncc(F)cc2F)=N[C@H]1c1ccc(F)cc1Cl [Bay 41-4109]
- amount of encapsidated pgRNA [2]: significantly reduced
- viral DNA replication intermediates [2]: viral DNA replication was inhibited

Structure (SMILES): O=C(Nc1ccc(F)c(Cl)c1)N1CC(CN2CCC(F)(F)C2)N(C(=O)Nc2ccc(F)c(Cl)c2)c2ccccc21 (stereo not drawn) [Compound 97, N^1,N4-bis(3-chloro-4-fluorophenyl)-2-((3,3-difluoropyrrolidin-1-yl)methyl)-2,3-dihydroquinoxaline-1,4-dicarboxamide]
- anti-HBV activity (in words) ([1]; AML12HBV10 cells): did not help to improve the activity significantly

Structure (SMILES): O=C(Nc1ccc(F)c(Cl)c1)N1CCN[C@H]2CCCC[C@H]21 (relative stereo) [Compound 34, Cis-N-(3-chloro-4-fluorophenyl)octahydroquinoxaline-1(2H)-carboxamide]
- anti-HBV activity (in words) ([1]; AML12HBV10 cells): loss of activity
